Results reported in paper PMC9298202 (Chemmedchem, 2021).
Where two headings read alike, the source gives them in different places.

Legend:
Format in all cases: cell-based
[1] = tested on: J774.2 macrophages; test: Cytotoxicity in J774.2 macrophages; settings: read-out: Toxicity in macrophages IC50
[2] = tested on: Vero cells; test: Cytotoxicity in Vero cells; settings: read-out: Vero cells toxicity IC50
Procedure, shortened: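 Vero cells were grown in RPMI + 10% inactivated FBS at 37 °C in humidified 5% CO2. They were resuspended at 1×10^5 cells/mL, cultured 2 days, then given fresh medium with test compound for 72 h. Viability was read by flow cytometry. IC50 was derived by linear regression from Kc values; results average four determinations.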

[3] = tested on: Leishmania infantum promastigote forms; test: In vitro activity on promastigote; settings: for Selectivity index Promastigote forms: L. infantum, IC50 macrophages toxicity/IC50 activity; for IC50: Leishmania infantum, read-out: Activity IC50 Promastigote forms
[4] = tested on: Leishmania braziliensis promastigote forms; test: In vitro activity on promastigote; settings: for Selectivity index Promastigote forms: L. braziliensis, IC50 macrophages toxicity/IC50 activity; for IC50: Leishmania braziliensis, read-out: Activity IC50 Promastigote forms
Procedure, shortened: (§1)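 Extracellular promastigotes were tested at 1, 10, 25 and 200 µM, and IC50 was derived by linear regression from Kc values, averaging four determinations.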

[5] = tested on: Leishmania donovani promastigote forms; test: In vitro activity on promastigote; settings: for IC50: Leishmania donovani, read-out: Activity IC50 Promastigote forms; for Selectivity index Promastigote forms: L. donovani, IC50 macrophages toxicity/IC50 activity
Procedure, shortened: as §1

[6] = tested on: Trypanosoma cruzi SN3 epimastigote forms; test: Epimastigote assay, T. cruzi SN3; settings: for Selectivity index Epimastigote forms: T. cruzi SN3, IC50 Vero cell toxicity/IC50 activity; for IC50: Trypanosoma cruzi, read-out: Activity IC50 Epimastigote forms
Procedure, shortened: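 SN3 epimastigotes (Rhodnius prolixus isolate, Colombia) were grown at 28 °C in Grace's Insect Medium + 10% inactivated FBS. Exponential-phase cells were plated at 5×10^4 parasites/well with test compound in MTL medium at 100, 50, 25, 12,5 and 6,25 µM. Counts after 72 h used a Neubauer chamber. IC50 came from linear regression of Kc values; SI = Vero IC50/epimastigote IC50.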

[7] = tested on: Leishmania infantum amastigote forms; test: In vitro activity on amastigote; settings: for Selectivity index Amastigote forms: L. infantum, IC50 macrophages toxicity/IC50 activity; for IC50: Leishmania infantum, read-out: Activity IC50 Amastigote forms
[8] = tested on: Leishmania braziliensis amastigote forms; test: In vitro activity on amastigote; settings: for Selectivity index Amastigote forms: L. braziliensis, IC50 macrophages toxicity/IC50 activity; for IC50: Leishmania braziliensis, read-out: Activity IC50 Amastigote forms
Procedure, shortened: (§2)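 J774.2 macrophages were infected with promastigotes, which became intracellular amastigotes within 1 day; test compounds were then added. IC50 came from linear regression of Kc values at 1, 10, 25 and 200 µM, averaging four determinations.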

[9] = tested on: Leishmania donovani amastigote forms; test: In vitro activity on amastigote; settings: for Selectivity index Amastigote forms: L. donovani, IC50 macrophages toxicity/IC50 activity; for IC50: Leishmania donovani, read-out: Activity IC50 Amastigote forms
Procedure, shortened: as §2

[10] = tested on: Trypanosoma cruzi SN3 amastigote forms; test: Amastigote assay, T. cruzi SN3; settings: for Selectivity index Amastigote forms: T. cruzi SN3, IC50 Vero cell toxicity/IC50 activity; for IC50: Trypanosoma cruzi, read-out: Activity IC50 Amastigote forms
Procedure, shortened: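 Vero cells in RPMI + 10% inactivated FBS (37 °C, 5% CO2) were seeded at 1×10^4 cells/well on coverslips for 2 days. They were infected 10:1 with SN3 metacyclic forms, obtained by 12-day culture of epimastigotes at 28 °C in modified Grace's medium (~40% metacyclic). After 24 h, cells were washed and exposed to 6.25–100 µM for 72 h. Giemsa-stained amastigotes were counted; IC50 from four determinations; SI used Vero IC50.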

[11] = tested on: Trypanosoma cruzi SN3 trypomastigote forms; test: Trypomastigote activity, T. cruzi SN3; settings: for Selectivity index Trypomastigote forms: T. cruzi SN3, IC50 Vero cell toxicity/IC50 activity; for IC50: Trypanosoma cruzi, read-out: Activity IC50 Trypomastigote forms
[12] = J774.2 macrophages after 72 h of culture (Table 1)
[13] = Vero cells after 72 h of culture
[14] = Chlorocebus sabaeus, Vero, 72 h

Molecule	IC50 [3]	IC50 [4]	IC50 [5]	IC50 [6]	IC50 [8]	Selectivity index Promastigote forms [3]	IC50 ([1]; Mus musculus, J774.2, 72 h)	Selectivity index Promastigote forms [4]	Selectivity index Epimastigote forms [6]	IC50 [2, 14]	Selectivity index Promastigote forms [5]	Selectivity index Amastigote forms [8]	also measured
1‐[3‐(imidazol‐1‐yl)propylamino]pyridazine [1 b]													IC50 [1, 12]: 18.6 ± 1 µM; IC50 [2, 13]: 43.6 ± 2.7 µM
Clc1ccc(NCCCn2ccnc2)nn1 [1 d, N ‐(3‐(1H‐imidazol‐1‐yl)propyl)‐6‐chloropyridazin‐3‐amine]	15.3 ± 0.5 µM	13.5 ± 0.3 µM	20.6 ± 2.3 µM	11.8 ± 0.6 µM		1 (1)	19.3 ± 1.1 µM	1	3 (3)	33.2 ± 2.8 µM	1 (1)		
c1ccc2[nH]c(CCNc3nnc(NCCc4nc5ccccc5[nH]4)c4ccccc34)nc2c1 [2 a, N 1,N4‐bis[2‐(1H‐benzo[d]imidazol‐2‐yl)ethyl]phthalazine‐1,4‐diamine]	19.9 ± 1.4 µM	5.8 ± 0.2 µM	4.4 ± 0.2 µM	33.5 ± 1.6 µM	4.4 ± 0.3 µM	1(1)	18.7 ± 1 µM	3	1 (1)	38.7 ± 1.7 µM	4	4	
c1ccc2c(NCCc3cn4ccccc4n3)nnc(NCCc3cn4ccccc4n3)c2c1 [2 c, N 1,N4‐bis(2‐(imidazo[1,2‐a]pyridin‐2‐yl)ethyl)phthalazine‐1,4‐diamine]	18.7 ± 1.4 µM	14.7 ± 0.6 µM	22.4 ± 1.3 µM	20.1 ± 1.3 µM			2.4 ± 0.1 µM		1 (1)	19.6 ± 0.7 µM			
c1cnc(NCCCCn2ccnc2)cn1 [4 c, N ‐(4‐(1H‐imidazol‐1‐yl)butyl)pyrazin‐2‐amine]	9.6 ± 0.8 µM	10.7 ± 1.1 µM	7.4 ± 0.4 µM	17.9 ± 1.1 µM	7.7 ± 0.5 µM	2	22.3 ± 2.3 µM	2	2 (2)	29.8 ± 1.6 µM	3	3	Selectivity index Amastigote forms [7]: 4; IC50 [7]: 5.8 ± 0.2 µM; Selectivity index Amastigote forms [9]: 4; IC50 [9]: 5.5 ± 0.3 µM
c1cnc(NCCCCCn2ccnc2)cn1 [4 d, N ‐(5‐(1H‐imidazol‐1‐yl)pentyl)pyrazin‐2‐amine]	5.8 ± 0.3 µM	3.7 ± 0.1 µM	3.8 ± 0.3 µM	23.3 ± 0.7 µM	4.1 ± 0.3 µM	4	22 ± 1.7 µM	6	2 (2)	37.2 ± 1.2 µM	6	5	Selectivity index Amastigote forms [7]: 5; IC50 [7]: 4 ± 0.4 µM; Selectivity index Amastigote forms [9]: 11; IC50 [9]: 1.9 µM
O=C(Cn1ccnc1[N+](=O)[O-])NCc1ccccc1 [BNZ, benznidazole, reference compound]				15.8 ± 1.1 µM					0.9	13.6 ± 0.9 µM			Selectivity index Amastigote forms [10]: 0.6; IC50 [10]: 23.3 ± 4.6 µM; Selectivity index Trypomastigote forms [11]: 2.2; IC50 [11]: 6.2 ± 0.7 µM
Glucantime [reference compound]													IC50 [1, 12]: 15.2 ± 1 µM
N‐ [2‐(1H‐imidazol‐4‐yl)ethylamino]pyrazine [4 a]													IC50 [1, 12]: 21.9 ± 1.5 µM; IC50 [2, 13]: 31 ± 2.6 µM

Further lines, with some results ahead:

IC50 [3]	IC50 [4]	IC50 [5]	IC50 [6]	IC50 [8]	Molecule	Selectivity index Promastigote forms [3]	IC50 ([1]; Mus musculus, J774.2, 72 h)	Selectivity index Promastigote forms [4]	Selectivity index Epimastigote forms [6]	IC50 [2, 14]	Selectivity index Promastigote forms [5]	Selectivity index Amastigote forms [8]	also measured
19.9 ± 1.1 µM	28.1 ± 0.4 µM	57.4 ± 4.1 µM	30.5 ± 2.7 µM		Clc1ccc(NCCc2c[nH]cn2)nn1 [1 c, N ‐(2‐(1H‐imidazol‐4‐yl)ethyl)‐6‐chloropyridazin‐3‐amine]	1 (1)	17.1 ± 1.7 µM	1 (1)	1 (1)	39.6 ± 0.9 µM			
10.2 µM	14.5 ± 1.3 µM	9.6 ± 1.3 µM	16.5 ± 0.6 µM	8.1 ± 0.4 µM	c1ccc2c(NCCc3c[nH]cn3)nncc2c1 [1 e, 1‐[2‐(1H‐imidazol‐4‐yl)ethylamino]phthalazine]	6	63.9 ± 3.6 µM	4	21	350 ± 7.7 µM	7	8	Selectivity index Amastigote forms [7]: 9; IC50 [7]: 7.4 ± 0.3 µM; Selectivity index Amastigote forms [9]: 6; IC50 [9]: 10.8 ± 1.1 µM; Selectivity index Amastigote forms [10]: 24; IC50 [10]: 14.7 ± 1.1 µM; Selectivity index Trypomastigote forms [11]: 22; IC50 [11]: 15.9 ± 1.2 µM
24.5 ± 2.5 µM	6.1 ± 0.5 µM	10.7 ± 0.4 µM	30 ± 0.8 µM	5.3 ± 0.4 µM	Clc1nnc(NCCc2nc3ccccc3[nH]2)c2ccccc12 [2 b, N‐ [2‐(1H‐benzo[d]imidazol‐2‐yl)ethyl]‐4‐chlorophthalazin‐1‐amine]	1(1)	25.2 ± 1.7 µM	4	1 (1)	35 µM	2	5	
21.8 ± 2.3 µM	26.6 ± 5.4 µM	11.9 ± 0.7 µM	19.6 ± 0.8 µM		Clc1nnc(NCCc2cn3ccccc3n2)c2ccccc12 [2 d, 4‐chloro‐N‐(2‐(imidazo[1,2‐a]pyridin‐2‐yl)ethyl)phthalazin‐1‐amine]		2.4 ± 0.3 µM		1 (1)	23.8 ± 2.1 µM			
27.7 ± 3 µM	29.1 ± 2.3 µM	20.4 ± 2 µM	25.9 ± 1.2 µM	18.9 ± 1.6 µM	c1ccc2c(NCCc3c[nH]cn3)ncnc2c1 [3 a, N ‐[2‐(1H‐imidazol‐4‐yl)ethyl]‐quinazolin‐4‐amine]	2	65.2 ± 3.3 µM	2	4	112 ± 4.8 µM	3	3	Selectivity index Amastigote forms [10]: 17; IC50 [10]: 6.7 ± 0.8 µM; Selectivity index Trypomastigote forms [11]: 26; IC50 [11]: 4.3 ± 0.3 µM
